Data from ChEMBL document CHEMBL4673294, “The discovery of quinoline derivatives, as NF-κB inducing kinase (NIK) inhibitors with anti-inflammatory effects in vitro, low toxicities against T cell growth” (Bioorg Med Chem, 2021).

Key:
[1] = target: T1, Mitogen-activated protein kinase kinase kinase 14 (Homo sapiens, UniProt Q99558); assay: Inhibition of recombinant N-terminal GST-fused human NIK (319 to 947 residues) expressed in baculovirus expression system incubated for 120 mins in presence of ATP by ADP-glo based luminescence assay
Outline: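 NIK kinase activity by ADP-Glo: human recombinant MAP3K14 in Tris pH 7.5 buffer with 100 μM Na3VO4, 2 mM DTT, 0.02 mg/mL BSA, 2 mM MgCl2, 5% DMSO; 10 μM ATP; 120 min at room temperature. ADP-Glo reagent 40 min, then detection reagent 40 min; luminescence converted to ADP via standard curve. IC50 from curve fitting; mean ± SD of two independent experiments.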
Target sequence in this assay (Q99558 whole entry, the tested form may be a part): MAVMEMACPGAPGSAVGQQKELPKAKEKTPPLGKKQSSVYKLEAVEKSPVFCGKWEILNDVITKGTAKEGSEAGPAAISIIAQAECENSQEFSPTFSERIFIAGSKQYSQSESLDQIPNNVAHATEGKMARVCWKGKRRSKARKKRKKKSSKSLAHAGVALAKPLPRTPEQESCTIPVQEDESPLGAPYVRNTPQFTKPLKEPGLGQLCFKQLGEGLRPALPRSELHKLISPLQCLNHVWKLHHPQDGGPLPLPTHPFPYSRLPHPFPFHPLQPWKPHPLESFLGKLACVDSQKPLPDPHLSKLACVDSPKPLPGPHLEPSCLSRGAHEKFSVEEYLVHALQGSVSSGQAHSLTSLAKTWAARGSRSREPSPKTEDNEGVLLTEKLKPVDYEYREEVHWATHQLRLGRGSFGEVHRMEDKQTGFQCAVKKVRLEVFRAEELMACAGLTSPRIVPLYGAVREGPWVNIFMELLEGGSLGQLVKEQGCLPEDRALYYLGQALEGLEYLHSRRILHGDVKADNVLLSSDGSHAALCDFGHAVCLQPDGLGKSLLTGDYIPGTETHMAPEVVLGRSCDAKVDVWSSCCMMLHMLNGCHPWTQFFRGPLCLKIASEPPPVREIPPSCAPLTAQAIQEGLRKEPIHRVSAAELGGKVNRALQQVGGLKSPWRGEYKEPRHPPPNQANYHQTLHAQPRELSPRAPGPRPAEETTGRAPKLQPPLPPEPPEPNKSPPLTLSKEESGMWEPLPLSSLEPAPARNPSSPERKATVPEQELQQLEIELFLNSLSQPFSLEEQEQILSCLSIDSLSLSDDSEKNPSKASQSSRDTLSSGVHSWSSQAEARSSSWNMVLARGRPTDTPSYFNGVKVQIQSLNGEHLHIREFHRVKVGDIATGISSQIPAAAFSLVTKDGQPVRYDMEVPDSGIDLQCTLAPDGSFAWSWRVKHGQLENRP

J774 = assay: Antiinflammatory activity in mouse J774 cells assessed as inhibition of LPS-induced NO production at 1 uM preincubated for 2 hrs followed by LPS stimulation and measured after 22 hrs by Griess reagent based assay relative to control; format: functional; conditions: time 24 hrs
[2] = Antiinflammatory activity in mouse T cells assessed as inhibition of ConA-induced induced T cell proliferation at 0.4 uM incubated for 48 hrs by CCK8 assay relative to control; format: functional
Outline: (§1)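 Mouse splenic T cells, isolated by negative selection kit, seeded at 2×10^6 cells/mL in RPMI with penicillin/streptomycin and glutamine. Compound at 2 or 0.4 μM (triplicate wells), DMSO control; Con A 5 μg/mL added, 48 h at 37 °C, 5% CO2. CCK8 absorbance; inhibition rate from test, blank and control wells; three independent experiments.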

[3] = Cytotoxicity against mouse T cells assessed as cell growth inhibition at 10 uM after 48 hrs by CCK8 assay; format: cell-based
Outline: (§2)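 Unstimulated mouse splenic T cells (no Con A) exposed to compound at 10 μM; growth measured by absorbance, with rate computed from test, blank and control well absorbances; mean ± SD of three independent experiments.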

[4] = Antiinflammatory activity in mouse T cells assessed as inhibition of ConA-induced induced T cell proliferation at 2 uM incubated for 48 hrs by CCK8 assay relative to control; format: functional; outline: as §1
[5] = target: T1, Mitogen-activated protein kinase kinase kinase 14; assay: Inhibition of recombinant N-terminal GST-fused human NIK (319 to 947 residues) expressed in baculovirus expression system assessed as residual activity at 2 uM incubated for 120 mins in presence of ATP by ADP-glo based luminescence assay relative to control
Outline: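 Single-point NIK enzyme activity at 2 μM compound with 10 μM ATP; human recombinant MAP3K14, 120 min room-temperature reaction, ADP-Glo luminescence read-out converted to ADP concentration.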
Target sequence in this assay (Q99558 whole entry, looked up, the tested form may be a part): as the sequence (Q99558 whole entry, the tested form may be a part) above

[6] = AUC (0 to infinity) in Sprague-Dawley rat at 10 mg/kg, po administered as single dose by LC-MS analysis; format: ADME, organism-based; design: route oral, time infinity, dose 10 mg/kg; conditions: in vivo
Outline: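 Male Sprague-Dawley rats, 8 weeks old, fasted overnight, were dosed once by oral gavage. The compound was suspended at 1.0 mg/mL in saline with 0.5% CMC-Na and 0.2% Tween 80. Plasma concentrations were followed over time. Plasma was deproteinised with acetonitrile containing verapamil and glibenclamide, diluted with water and analysed by LC/MS. Values are mean ± SD, n = 3 rats.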

[7] = Elimination half life in human liver microsomes incubated for 10 mins followed by potassium phosphate buffer addition and measured up to 60 mins by LC-MS analysis; format: ADME, Microsome; conditions: time <=70 min, read-out: LambdaZ
Outline: (§3)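 The test compound was pre-incubated with liver microsomes at 37 °C for 10 min. NCF60 wells received 100 mM potassium phosphate buffer and were incubated 1.0 h at 37 °C. The reaction was stopped with a 1:1 tolbutamide/labetalol mixture at 0, 5, 15, 30 and 60 min, then vortexed and centrifuged at 4 °C. Remaining parent compound in the supernatant was measured by LC-MS, and T1/2 was calculated by first-order kinetics.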

[8] = Clearance in Sprague-Dawley rat at 1 mg/kg, iv administered as single bolus dose by LC-MS analysis; format: ADME, organism-based; conditions: in vivo
Outline: (§4)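 Male Sprague-Dawley, 8 weeks old, fasted overnight, n = 3; single IV bolus via tail vein at 1.0 mg/kg in DMSO:PEG200:saline 20:20:60 (0.2 mg/mL). Plasma protein-precipitated with acetonitrile containing internal standards, analysed by LC/MS.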

[9] = Elimination half life in rat liver microsomes incubated for 10 mins followed by potassium phosphate buffer addition and measured up to 60 mins by LC-MS analysis; format: ADME, Microsome; conditions: time <=70 min, read-out: LambdaZ; outline: as §3
[10] = Intrinsic clearance in rat liver microsomes assessed per mg protein incubated for 10 mins followed by potassium phosphate buffer addition and measured up to 60 mins by LC-MS analysis; format: ADME, Microsome; conditions: time <=70 min, read-out: CLH
Outline: (§5)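 Rat, dog, monkey and human liver microsomes: compound preincubated with microsomes 10 min at 37 °C; samples quenched at 0, 5, 15, 30, 60 min with tolbutamide/labetalol, plus a 60 min no-cofactor control with 100 mM potassium phosphate buffer. Centrifuged, remaining compound by LC-MS; T1/2 and CL by first-order kinetics.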

[11] = AUC (0 to infinity) in Sprague-Dawley rat at 1 mg/kg, iv administered as single bolus dose by LC-MS analysis; format: ADME, organism-based; design: route intravenous, time infinity, dose 1 mg/kg; conditions: in vivo
Outline: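 Male Sprague-Dawley rats, 8 weeks old, fasted overnight, received a single rapid tail-vein bolus. Vehicle was DMSO:PEG200:saline 20:20:60 v/v/v at 0.2 mg/mL. Plasma concentrations were followed over time. Plasma was deproteinised with acetonitrile containing verapamil and glibenclamide, diluted with water and analysed by LC/MS. Values are mean ± SD, n = 3 rats.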

[12] = Intrinsic hepatic clearance in human; format: ADME; conditions: read-out: CLH
Outline: (§6)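 In vivo intrinsic clearance scaled from microsomal CLint (mL/min/mg protein) × microsomal protein per g liver × liver weight per kg body weight.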

[13] = Oral bioavailability in Sprague-Dawley rat at 10 mg/kg administered as single dose by LC-MS analysis; format: ADME, organism-based; conditions: in vivo
[14] = Cmax in Sprague-Dawley rat at 10 mg/kg, po administered as single dose by LC-MS analysis; format: ADME, organism-based; design: route oral, dose 10 mg/kg; conditions: in vivo
Outline: (§7)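 Male Sprague-Dawley, 8 weeks old, fasted overnight, n = 3; single gavage at 10 mg/kg as 1 mg/mL suspension in 0.5% CMC-Na/0.2% Tween 80. Plasma precipitated with acetonitrile plus internal standards; LC/MS quantitation.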

[15] = Volume of distribution in Sprague-Dawley rat at 1 mg/kg, iv administered as single bolus dose by LC-MS analysis; format: ADME, organism-based; conditions: in vivo; outline: as §4
[16] = Elimination half life in dog liver microsomes incubated for 10 mins followed by potassium phosphate buffer addition and measured up to 60 mins by LC-MS analysis; format: ADME, Canis lupus familiaris, Microsome; conditions: time <=70 min, read-out: LambdaZ; outline: as §3
[17] = Intrinsic hepatic clearance in monkey; format: ADME, Macaca mulatta; conditions: rhesus monkey, in vivo; read-out: CLH; outline: as §6
[18] = Intrinsic clearance in dog liver microsomes assessed per mg protein incubated for 10 mins followed by potassium phosphate buffer addition and measured up to 60 mins by LC-MS analysis; format: ADME, Canis lupus familiaris, Microsome; conditions: time <=70 min, read-out: CLH; outline: as §5
[19] = Tmax in Sprague-Dawley rat at 10 mg/kg, po administered as single dose by LC-MS analysis; format: ADME, organism-based; conditions: in vivo; outline: as §7
[20] = Intrinsic hepatic clearance in rat; format: ADME; conditions: in vivo, read-out: CLH; outline: as §6
[21] = Elimination half life in monkey liver microsomes incubated for 10 mins followed by potassium phosphate buffer addition and measured up to 60 mins by LC-MS analysis; format: ADME, Macaca mulatta, Microsome; conditions: rhesus monkey, time <=70 min, read-out: LambdaZ; outline: as §3
[22] = Intrinsic clearance in human liver microsomes assessed per mg protein incubated for 10 mins followed by potassium phosphate buffer addition and measured up to 60 mins by LC-MS analysis; format: ADME, Microsome; conditions: time <=70 min, read-out: CLH; outline: as §5
[23] = Half life in Sprague-Dawley rat at 1 mg/kg, iv administered as single bolus dose by LC-MS analysis; format: ADME, organism-based; conditions: in vivo; outline: as §4
[24] = Initial plasma concentration in Sprague-Dawley rat at 1 mg/kg, iv administered as single bolus dose by LC-MS analysis; format: ADME, organism-based; outline: as §4
[25] = Half life in Sprague-Dawley rat at 10 mg/kg, po administered as single dose by LC-MS analysis; format: ADME, organism-based; conditions: in vivo; outline: as §7
[26] = Intrinsic clearance in monkey liver microsomes assessed per mg protein incubated for 10 mins followed by potassium phosphate buffer addition and measured up to 60 mins by LC-MS analysis; format: ADME, Macaca mulatta, Microsome; conditions: rhesus monkey, time <=70 min, read-out: CLH; outline: as §5
[27] = Intrinsic hepatic clearance in dog; format: ADME, Canis lupus familiaris; conditions: in vivo, read-out: CLH; outline: as §6
[28] = Cytotoxicity against mouse T cells assessed as cell growth inhibition at 10 uM after 48 hrs by CCK8 assay relative to control; format: cell-based; conditions: read-out: GI; outline: as §2
JJN-3 = assay: Antiproliferative activity against human JJN-3 cells transfected with plasmid expressing NIK; format: functional, cell-based

## CC(O)(C#Cc1ccc2nc(O)cc(-c3cn[nH]c3)c2c1)c1nccs1 (stereo not drawn)
[1]
  IC50: 38.6 nM
J774
  inhibition at 1 µM: 31.4%
[2]
  inhibition at 0.4 µM: 23.3%
[3]
  Activity: Non-Toxic
[4]
  inhibition at 2 µM: 27.2%

## O=C(Nc1ccc2nccc(-c3cn[nH]c3)c2c1)C1CCCC1
[5]
  Activity: 83.6%

## CN(C)CCN(C)c1cc(-c2cn[nH]c2)c2cc(C#CC(C)(O)c3nccs3)ccc2n1 (stereo not drawn)
[1]
  IC50: 160 nM
J774
  inhibition at 1 µM: 34.6%
[2]
  inhibition at 0.4 µM: 19.9%
[3]
  Activity: Non-Toxic
[4]
  inhibition at 2 µM: 22.7%

## CC(O)(C#Cc1ccc2nccc(-c3cn[nH]c3)c2c1)c1cccs1 (stereo not drawn)
[1]
  IC50: 524 nM

## CC(O)(C#Cc1ccc(N2CCOCC2)c(Nc2ncnc3[nH]ccc23)c1)c1nccs1 (stereo not drawn)
[3]
  Activity: Non-Toxic

## CC(O)(C#Cc1ccc2nccc(-c3cn[nH]c3)c2c1)c1nccs1 (stereo not drawn)
[1]
  IC50: 22.1 nM
[6]
  AUC(0-inf): 885 ng·h/mL
[7]
  half-life: 33.1 min
[8]
  clearance: 43.3 mL/min/kg
J774
  inhibition at 1 µM: 43.8%
[9]
  half-life: 12.6 min
[10]
  microsomal CLint: 110 µL/min/mg
[11]
  AUC(0-inf): 408 ng·h/mL
[2]
  inhibition at 0.4 µM: 36.1%
[12]
  CLint scaled: 40.2 mL/min/kg
[13]
  bioavailability: 21.7%
[14]
  Cmax: 311 ng/mL
[15]
  Vd: 2.73 L/kg
[16]
  half-life: 14.2 min
[17]
  CLint scaled: 60.2 mL/min/kg
[3]
  Activity: Non-Toxic
[18]
  microsomal CLint: 97.5 µL/min/mg
[19]
  Tmax: 54 min
[20]
  CLint scaled: 199 mL/min/kg
[21]
  half-life: 33.2 min
[22]
  microsomal CLint: 42.6 µL/min/mg
[23]
  half-life: 22.9 min
[24]
  C0: 1000 ng/mL
[25]
  half-life: 71.4 min
[4]
  inhibition at 2 µM: 52.5%
[26]
  microsomal CLint: 41.8 µL/min/mg
[27]
  CLint scaled: 140 mL/min/kg

## CN1CCN(c2cc(-c3cn[nH]c3)c3cc(C#CC(C)(O)c4nccs4)ccc3n2)CC1 (stereo not drawn)
[1]
  IC50: 175 nM
J774
  inhibition at 1 µM: 41%
[2]
  inhibition at 0.4 µM: 19.4%
[4]
  inhibition at 2 µM: 36.7%
[28]
  inhibition at 48 h, 10 µM: 30%

## OC1(C#Cc2ccc3nccc(-c4cn[nH]c4)c3c2)CCCC1
[1]
  IC50: 564 nM

## CC(O)(/C=C/c1ccc2nccc(-c3cn[nH]c3)c2c1)c1nccs1 (stereo not drawn)
[1]
  IC50: 2080 nM

## CC(O)(C#Cc1ccc2nccc(-c3cn[nH]c3)c2c1)c1ccccn1 (stereo not drawn)
[1]
  IC50: 591 nM

## CC(C)(O)C#Cc1ccc2nccc(-c3cn[nH]c3)c2c1
[1]
  IC50: 1720 nM

## O=C(Nc1ccc2nccc(-c3cn[nH]c3)c2c1)c1nccs1
[5]
  Activity: 72.3%

## CN1CCC(n2cc(-c3c[nH]nc3Cl)c3cc(C#CC(C)(C)O)c(F)cc32)CC1
JJN-3
  EC50: 61 nM

## COCCN(C)c1cc(-c2cn[nH]c2)c2cc(C#CC(C)(O)c3nccs3)ccc2n1 (stereo not drawn)
[1]
  IC50: 5.2 nM
J774
  inhibition at 1 µM: 51.4%
[2]
  inhibition at 0.4 µM: 33%
[4]
  inhibition at 2 µM: 53.1%
[28]
  inhibition at 48 h, 10 µM: 30%

## CNc1cc(-c2cn[nH]c2)c2cc(C#CC(C)(O)c3nccs3)ccc2n1 (stereo not drawn)
[1]
  IC50: 26 nM
J774
  inhibition at 1 µM: 46.5%
[2]
  inhibition at 0.4 µM: 18.4%
[4]
  inhibition at 2 µM: 34.5%

## CC(O)(C#Cc1ccc2nc(OCCN3CCOCC3)cc(-c3cn[nH]c3)c2c1)c1nccs1 (stereo not drawn)
[5]
  Activity: 92%

## Cn1cc(-c2ccnc3ccc(C#CC(C)(C)O)cc23)cn1
[5]
  Activity: 99.1%

## OC1(C#Cc2ccc3nccc(-c4cn[nH]c4)c3c2)CCCCC1
[1]
  IC50: 6050 nM

## CC(O)(C#Cc1ccc2c(c1)N(c1nc(N)ncc1Cl)CC2)c1nccs1 (stereo not drawn)
[1]
  IC50: 4.9 nM
J774
  inhibition at 1 µM: 43.9%
[2]
  inhibition at 0.4 µM: 19%
[4]
  inhibition at 2 µM: 59.6%
[28]
  inhibition at 48 h, 10 µM: 30%
